From PubChem BioAssay
Shown are actives, neighbours in structure and some others; about 4.1% of the full set was active somewhere.
UPR CHOP act: apoptotic UPR (CHOP) activation; CHO-CHOP luciferase reporter, luminescence; percent of tunicamycin response over DMSO baseline; activation, % at 10 µM; actives 0.34% (n = 330,000);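 active = at 10 µM dose, activation of 40% or more, normalized to positive control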;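 also: 100% = tunicamycin at 10 µg/mL and 0% = DMSO alone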
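System: CHO-CHOP luciferase reporter cell line; amount: 500 cells/well; buffer or medium: F12 medium containing 10% fetal bovine serum; incubation: 6 h compound exposure at 37 °C after overnight seeding; measured by: luciferase luminescence after 10 min with Steady-Glo reagent; evaluation: % reporter activation, DMSO baseline versus tunicamycin full activation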
Apaf-1 inh: inhibitors of human Apaf-1 apoptosome. inhibition, % at 20 µM. O14727. actives 0.71% (n = 330,000). reconstituted apoptosome caspase-3 activity, DEVD-Rh110 fluorescence. AID 489030; active = inhibition of at least 40% at 20 µM;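 also: plate controls were DMSO wells for no effect and DEVD-CHO caspase inhibitor wells for full effect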
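Assay system – apoptosome proteins · Medium – Hepes buffer, pH 7.5 · Also added – cytochrome c with DEVD-Rh110 · Timing – 30 min compound preincubation, 50 min activation, room temperature · Detection – Rh110 fluorescence, excitation 480 nm, emission 540 nm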
Mdm2-MdmX inh: disrupts the human Mdm2-MdmX interaction | O15151+Q00987 | SaOS-2 split-luciferase Mdm2/MdmX complementation, luminescence | inhibition, % at 8 µM | actives 3% (n = 330,000) | AID 485346;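 active = inhibition of at least 50% at 8 µM in the primary screen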
UBC13 inh: blocks human UBC13 polyubiquitin chain formation | inhibition, % at 20 µM | AID 485273 | TR-FRET | actives 0.47% (n = 330,000); in the data active = inhibition above about 45%, passing the limit was not always enough
Target sequence (P61088 whole entry, looked up): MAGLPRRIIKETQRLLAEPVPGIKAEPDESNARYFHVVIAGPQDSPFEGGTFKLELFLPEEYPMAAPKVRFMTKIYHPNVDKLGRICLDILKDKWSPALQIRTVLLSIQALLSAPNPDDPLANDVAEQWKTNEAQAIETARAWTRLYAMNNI
XBP1 UPR activ: adaptive UPR (XBP1) activation | AID 463104 | actives 0.33% (n = 330,000) | activation, % at 20 µM | CHO-XBP1 luciferase reporter, IRE1-XBP1 UPR activation, luminescence; percent of tunicamycin response, DMSO as zero;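 active = versus positive control, 20 µM dose yields 30% or more activation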;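 also: 100% = tunicamycin at 10 µg/mL and 0% = DMSO only wells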
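Material: CHO-XBP1 cells stably carrying IRE1-XBP1-driven luciferase reporter / Amount: 1000 cells per well / Compound: 20 µM, 1% DMSO / Times: 6 h treatment, 37 °C / Detection: luciferase luminescence / Measure: % activation of reporter signal versus tunicamycin and DMSO controls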
Mdm2-MdmX conf: human Mdm2/MdmX binding inhibition, confirmed; shares compounds with Mdm2-MdmX inh; AID 489028; actives 55% (n = 10,000); inhibition, % at 8 µM; luminescent assay; in the data active = inhibition above about 40%
Full FLuc ctr: full-length luciferase inhibition in Mdm2/MdmX counter-screen. actives 77% (n = 6,200). shares compounds with Mdm2-MdmX inh. SaOS-2 full-length luciferase counterscreen, luminescence. inhibition, % at 8 µM. AID 504607;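 active = mean inhibition at 8 µM reaching about 37%, which flags the compound as non-specific, limit read from the data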;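 also: p53-null SaOS-2 cells with luciferase driven by a doxycycline-inducible promoter; compound on cells about two nights before reading with doxycycline added after day one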
An asterisk follows results filed as active; . = no result shown.

SMILES	UPR CHOP act	Apaf-1 inh	Mdm2-MdmX inh	UBC13 inh	XBP1 UPR activ	Mdm2-MdmX conf	Full FLuc ctr
COC(=O)C1=C(c2cccc(OCc3ccccc3)c2)C[C@@H]2CC[C@H]1N2C(=O)NCc1cccc(C(F)(F)F)c1	4	11	40	2	-3	.	.
Cc1ccsc1C(=O)C1CCCN(Cc2cc(C(C)C)n[nH]2)C1 (configuration not stated)	-3	5	-3	8	-2	.	.
C[n+]1c(-c2ccccc2)cc(CCCCc2cc(-c3ccccc3)[n+](C)c(-c3ccccc3)c2)cc1-c1ccccc1	-2	15	64*	33	2	32	.
CCOC(=O)CC(NC(=O)C(Cc1ccc(N(CCCl)CCCl)cc1)NC(C)=O)C(=O)OCC (configuration not stated)	2	3	81*	0	1	57*	15
CCCCn1c(O)c(C(CC)=NCc2ccc3c(c2)OCO3)c(=O)[nH]c1=O	3	13	-19	6	1	.	.
O=C(O)C(Br)CBr (configuration not stated)	-2	9	-11	1	-2	.	.
Cc1ccc2c(c1)[C@@H]1CN(C)CC[C@@H]1N2C(=O)Nc1cccc(C(F)(F)F)c1	1	11	52*	11	0	20	.
O=C1/C(=C\c2ccccc2)C2OCC=C3CN4CCC56c7ccccc7N1C5C2C3CC46 (configuration not stated)	0	13	71*	3	-5	51*	70*
Cc1ccc(CNCCc2ccccc2F)cc1	3	-1	3	6	4	.	.
C#C[C@]1(O)CC[C@H]2[C@@H]3CCC4=Cc5nc6nc7ccccc7n6cc5C[C@]4(C)[C@H]3CC[C@@]21C	22	18	55*	-19	2	2	.
CC1(C)C[C@H]2C=C(C=O)[C@]3(C=O)C[C@]3(C)[C@H]2C1	-9	24	100*	-29	-9	100*	-1
CN1CC(C#N)C2(O)c3ccccc3CCC2C1 (configuration not stated)	3	3	4	-4	-4	.	.
COc1ccc(Oc2cc(NC(=O)c3nn(C)cc3[N+](=O)[O-])cc([N+](=O)[O-])c2)cc1	17	-12	76*	9	2	96*	46*
CC(=O)NC(Cc1ccc(N(CCCl)CCCl)cc1)C(=O)NC(C(=O)O)C(C)C (configuration not stated)	-1	-2	7	-4	2	.	.
COc1ccc(/C=C/C(=O)c2c(O)n(CCC3=CCCCC3)c(=O)[nH]c2=O)cc1	0	21	53*	4	2	26	.
Brc1ccc(-[n+]2c(-c3ccccc3)cc(-c3ccccc3)cc2-c2ccccc2)cc1	13	1	87*	27	5	74*	24
C[C@@H]1O[C@@H](O[C@H]2C[C@@H](O)[C@]3(CO)[C@@H]4C(CC[C@]3(O)C2)[C@@]2(O)CC[C@H](C3COC(=O)C3)[C@@]2(C)C[C@H]4O)[C@H](O)[C@H](O)[C@H]1O (some centres not stated)	1	-8	68*	-3	-4	70*	24
Cc1ccc2c(c1)C1CN(C)CCC1N2C(=O)c1cn(-c2ccccc2)nc1-c1ccccc1 (configuration not stated)	-1	11	73*	8	0	36	76*
COC(=O)C1=C(c2cccc(OCc3ccccc3)c2)C[C@@H]2CC[C@H]1N2C(=O)NCCc1ccc(F)cc1	1	21	16	-11	-1	.	.
COC(=O)c1ccc(NC(=O)CSc2nc3ccc(N4C(=O)C5C6C=CC(C6)C5C4=O)cc3s2)cc1 (configuration not stated)	7	-2	69*	-4	-1	23	.
COC(=O)c1cn(C(=O)c2cccc3ccccc23)c2ccccc12	-1	-8	64*	4	1	56*	53*
Clc1ccc(N2CC2c2ccncc2)cc1 (configuration not stated)	1	2	10	0	2	.	.
COc1cc2c(cc1OC)C1[C@H]3C(=CC[C@H]1OC2O)CCN3C (some centres not stated)	0	12	-1	-4	0	.	.
COC(=O)C1=C(c2cc3ccccc3s2)C[C@@H]2CC[C@H]1N2C(=O)NC1CCCCC1	2	6	14	10	-4	.	.
COc1ccc(-c2cc(-c3ccccc3)[n+](C)c(-c3ccccc3)c2)cc1	1	5	55*	10	2	36	52*
SMILES	UPR CHOP act	Apaf-1 inh	Mdm2-MdmX inh	UBC13 inh	XBP1 UPR activ	Mdm2-MdmX conf	Full FLuc ctr
CC(=O)O[C@@H]1/C=C/[C@](C)(O)C[C@@H](C)C/C=C/[C@H]2[C@H](O)C(C)=C(C)[C@H]3[C@H](Cc4ccccc4)NC(=O)[C@@]123	4	-11	72*	5	0	74*	49*
O=C1NC(=O)C(CCc2ccncc2)(Cc2cccc(Cl)c2Cl)C(=O)N1c1ccc(Br)cc1 (configuration not stated)	-2	24	58*	4	-3	54*	43*
COC(=O)C1=C(c2cccc(C#N)c2)C[C@@H]2CC[C@H]1N2C(=O)NC(C)C	-1	-2	18	0	-3	.	.
CC(C)(C)N1Cc2ccccc2C1=N	2	3	14	1	-1	.	.
C=C1[C@@H](C)[C@H]2[C@H](Cc3ccccc3)NC(=O)[C@]23OC(=O)/C=C/[C@H](O)CCC[C@@H](C)C/C=C/[C@H]3[C@@H]1O	3	4	82*	-45	-6	71*	53*
Cc1nn(Cc2ccccc2)c(Cl)c1C(=O)NC1CCCc2ccccc21 (configuration not stated)	25	19	-18	2	-1	.	.
NC(=O)c1cn(C2OC(CO)C(O)C2O)c2ncnc(N)c12 (configuration not stated)	-4	4	100*	-2	1	99*	1
